Results published in ChEMBL document CHEMBL3864184, “Optimization of Highly Kinase Selective Bis-anilino Pyrimidine PAK1 Inhibitors” (ACS Med Chem Lett, 2016).

Legend:
[1] = Distribution coefficient, logD of the compound; format: physicochemical; conditions: octanol/water
[2] = Clearance in mouse at 0.5 mg/kg, iv; format: ADME, organism-based; conditions: in vivo
[3] = Half life in mouse at 0.5 mg/kg, iv; format: ADME, organism-based; conditions: in vivo
[4] = Unbound fraction in mouse plasma at 0.5 mg/kg, iv or 100 mg/kg, po; format: ADME, organism-based
[5] = Intrinsic clearance in rat hepatocytes assessed per million cells; format: ADME, cell-based, Hepatocyte; conditions: read-out: CLH
[6] = Cmax in mouse at 100 mg/kg, po; format: ADME, organism-based; set-up: dose 100 mg/kg, route oral; conditions: in vivo
[7] = Volume of distribution at steady state in mouse at 0.5 mg/kg, iv or 100 mg/kg, po; format: ADME, organism-based; conditions: in vivo, read-out: Vdss
Mus musculus = test: Acute toxicity in mouse at 100 mg/kg, po; format: organism-based; conditions: in vivo
Outline: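 Observed for visible signs of toxicity during a mouse pharmacokinetic study after an oral 100 mg/Kg dose. This was not a maximum tolerated dose study.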

Row | Compound | logD [1] | other results
1 | Cc1ccc(CO)cc1N(C)c1nc(Nc2cc(N3CCOCC3)cc(S(C)(=O)=O)c2)ncc1F | 3.3 | 
2 | Cc1ccc(N(C)c2nc(Nc3cc(N4CCOCC4)cc(S(C)(=O)=O)c3)ncc2F)cc1CO | 3.3 | 
3 | CCN(c1cc(CO)ccc1C)c1nc(Nc2ccc(N3CCN(C)CC3)c(S(=O)(=O)CC)c2)ncc1F | 3.5 | 
4 | CCS(=O)(=O)c1cc(Nc2ncc(F)c(N(C)c3cc(CO)c(C)cc3C)n2)ccc1N1C[C@@H]2C[C@H]1CN2C | 2.5 | clearance [2]: 22 mL/min/kg; half-life [3]: 1 h; fraction unbound [4]: 0.029; hepatocyte CLint [5]: 11 µL/min/1e6 cells; Cmax [6]: 7.7 µM; Vd [7]: 1.4 L/kg; Activity (Mus musculus): Non-Toxic

Continued, in another order:

Row | logD [1] | Compound | other results
5 | 3.7 | COCc1ccc(C)c(N(C)c2nc(Nc3cc(N4CCOCC4)cc(S(C)(=O)=O)c3)ncc2F)c1 | 
6 | 3.8 | CCS(=O)(=O)c1cc(Nc2ncc(F)c(N(C)c3cc(CO)c(C)cc3C)n2)cc(N2CCOCC2)c1 | 
7 | 3 | CN(c1cccc(CO)c1)c1nc(Nc2cc(N3CCOCC3)cc(S(C)(=O)=O)c2)ncc1F | 
8 | 3.8 | Cc1cc(C)c(N(C)c2nc(Nc3cc(N4CCOCC4)cc(S(C)(=O)=O)c3)ncc2F)cc1CO | 
9 | 3 | Cc1cc(C)c(N(C)c2nc(Nc3ccc(N4CCN(C)CC4)cc3)ncc2F)cc1CO | 
